H9c2 TAG inh: inhibitors of triacylglycerol accumulation, primary screen, cell-based, uHTS, fluorescence, H9c2; H9c2 cells, Nile Red lipid (TAG) fluorescence; cells loaded with 200 µM oleic acid; inhibition, % at 12.5 µM; AID 651582, 2012; 230,000 tested, 0.66% active;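 active means pattern-corrected inhibition of lipid staining of at least 50% with the nuclear-stain viability signal not falling by more than 50%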;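 further: 0% = DMSO wells and 100% = triacsin C control wells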
ABHD5-PLIN5 inh: ABHD5-PLIN5 interaction inhibitors, primary screen, cell lysate, split luciferase complementation, luminescence. Split G. princeps luciferase complementation, 4 h. inhibition, % at 4 µM. 360,000 tested, 0.78% active. AID 602281, 2012;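 active means inhibition above the mean inhibition across every tested compound plus 3 SD, cut at about 22% in these data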;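 further: 0% = DMSO only wells and the 100% control is not disclosed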
GAA850 FXN act: FXN promoter activators, primary screen, cell-based, luciferase luminescence, HEK293 lucGAA850 | 360,000 tested, 0.56% active | AID 540364, 2011 | HEK293 lucGAA850 FXN promoter luciferase reporter, 24 h; percent of 10 µM SAHA response | activation, % at 6 µM;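 active means activation above the average of all compounds screened plus 3 SD, cutoff fixed separately per campaign, cut at about 7.5% in these data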;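 further: 0% = DMSO wells and 100% = 10 µM SAHA wells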
Hsp70 act: Hsp70 transcriptional activators, primary screen, cell-based, HeLa, Hsp70 promoter luciferase, luminescence, 10 µM | HeLa Hsp70 promoter luciferase reporter; scaled: vehicle 0, proteasome-inhibitor control 100% | activation, % at 10 µM | 200,000 tested, 0.04% active;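 active means activation above the mean across all tested compounds plus 3 SD, cutoff set per campaign, cut at about 5.5% in these data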;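 further: 100% = MG132 at 30 µM as the positive control and 0% = DMSO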
HIF act: HIF pathway transcriptional activators, primary screen, cell-based, U2OS HRE-luciferase, luminescence; U2OS HRE-luciferase reporter; normalized: DMSO 0%, desferrioxamine 100%; 300,000 tested, 0.32% active; activation, % at 7.5 µM (by protocol); AID 1910, 2009;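 active means mean activation of at least 10% of the iron chelator positive control signal, with at least half of replicates also reaching 10%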
Rad51 HR inh: human RAD51 strand exchange inhibitors, primary screen, biochemical, fluorescence; hRad51 DNA strand exchange, fluorescence dequenching; inhibition, % at 10 µM; 200,000 tested, 0.085% active; AID 1385, 2008;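 active means inhibition above 40% at the single screening dose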;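 further: 0% = DMSO control wells and 100% = blanks with heterologous ssDNA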
Target sequence (Q06609 whole entry, looked up): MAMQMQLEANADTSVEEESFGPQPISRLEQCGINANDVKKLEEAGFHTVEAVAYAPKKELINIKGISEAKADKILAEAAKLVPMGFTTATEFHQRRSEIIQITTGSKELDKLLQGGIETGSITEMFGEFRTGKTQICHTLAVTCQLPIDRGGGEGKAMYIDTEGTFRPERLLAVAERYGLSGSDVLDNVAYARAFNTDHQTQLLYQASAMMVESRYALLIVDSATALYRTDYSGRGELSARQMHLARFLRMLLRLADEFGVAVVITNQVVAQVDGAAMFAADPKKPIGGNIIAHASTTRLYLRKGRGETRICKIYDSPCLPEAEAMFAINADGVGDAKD
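Test system: preformed human Rad51 ssDNA filaments. Compound dosing: single dose, 10 µM final compound. Incubation: filaments 15 min 37 °C, then compound 30 min. Technique: FRET fluorescence dequenching, excitation 485 nm, emission 520 nm. Read-out basis: percent inhibition from fluorescence, normalised to plate control and blank means. Benchmarks: plate controls and plate blanks.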
H9c2 TAG conf: triacylglycerol accumulation inhibitors, retest, confirmation, cell-based, single concentration, Nile Red fluorescence, H9c2; shares compounds with H9c2 TAG inh; H9c2 lipid accumulation; cells loaded with 200 µM oleic acid; inhibition, % at 12.5 µM; 990 tested, 71% active; AID 651629, 2012;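 active means mean inhibition across replicates of 40% or more; inactive means mean inhibition below 40%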;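 further: plate controls were DMSO only wells for no effect and Triacsin C treated wells for full effect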
Starred values were filed as active, the others as inactive; x = no result given. An excerpt weighted towards active compounds, which were near 1.9% of everything screened.

SMILES	H9c2 TAG inh	ABHD5-PLIN5 inh	GAA850 FXN act	Hsp70 act	HIF act	Rad51 HR inh	H9c2 TAG conf
CCO[C@@H]1OC(C(=O)N2CCN(Cc3ccccc3)CC2)=C[C@H](c2ccc(C(F)(F)F)cc2)[C@H]1CCCO	52.7*	11.6	-1.3	0.2	-0.3	-3.9	51.5*
C[C@@H]1CN([C@@H](C)CO)C(=O)c2cccc(NC(=O)Nc3ccc(F)cc3)c2O[C@@H]1CN(C)Cc1ccc(Oc2ccccc2)cc1	72.8*	5.9	-11.5	x	x	x	80.7*
C=CC[C@@H](CC(=O)N(CCO)Cc1ccccc1)C(=O)N[C@H](COC(=O)[C@@H](CC=C)Cc1ccc(F)cc1)C(C)(C)C	85.4*	5.3	-3.5	x	x	x	89.5*
O=C(Nc1ccccc1)c1nc[nH]c1C(=O)NCCCCCCNC(=O)c1[nH]cnc1C(=O)Nc1ccccc1	65.2*	3.3	1.5	x	x	x	72.8*
COc1ccc(C2=C(C=Nc3c(C)n(C)n(-c4ccccc4)c3=O)C(c3ccccc3C)c3ccccc3O2)cc1OC (stereo unspecified)	61.1*	-4.8	-3.3	-0.6	-0.2	-0.5	32.4
O=C(NCCc1csc(-c2cccnc2)n1)c1cccs1	-13.3	-4.8	0.2	0.0	0.2	x	x
CCNc1cc2c(cc1O)CCC1C2CCC2(C)C(O)CCC12 (stereo unspecified)	4.3	-7.3	-0.6	x	x	x	x
Cc1ccccc1C(=O)Nc1nnc(S(=O)(=O)N(C)Cc2ccco2)s1	x	15.4	0.2	x	1.9	x	x
O=C(O)CN1C(=O)/C(=C/c2ccc(N3CCCCC3)o2)SC1=S	-3.8	1.8	2.2	x	-0.8	x	x
Nc1c(Cl)cc(-c2csc(N3CCCC3c3nc4cc(Cl)c(N5CCCCC5)cc4n3CCCO)n2)cc1Cl (stereo unspecified)	92.8*	-4.3	2.8	x	0.9	4.7	127.8*
Cc1ccc2nc(SCCC#N)nc(C)c2c1	8.8	-0.9	0.9	0.1	-20.2	0.4	x
CCCC1=C(C(=O)OCC)C(c2ccco2)n2ncnc2N1 (stereo unspecified)	-5.6	0.5	0.5	x	0.3	5.0	x
CCOc1ccc(CN(CC)C(=O)Cc2c[nH]c3ccccc23)cc1OC	x	5.4	0.8	x	-1.6	x	x
CC1(C(=O)OCC(=O)Nc2ccc(S(=O)(=O)N3CCOCC3)cc2)CC1(Cl)Cl (stereo unspecified)	-24.9	-1.9	1.7	x	x	x	x
Nc1c(Cl)cc(-c2csc(N3CCCC3c3nc4cc(Cl)c(N5CCCCC5)cc4n3CCOCCO)n2)cc1Cl (stereo unspecified)	75.0*	-3.7	-0.3	x	-0.5	3.8	80.8*
Cn1c2ccccc2c2c(C(=O)N3CCN(C(=O)c4ccco4)CC3)cn(C3CCCCC3)c(=O)c21	50.0*	8.9	-3.9	-0.1	-0.6	-2.1	34.9
O=C(NCc1ccccc1)C1c2ccccc2OCC(=O)N1Cc1ccco1 (stereo unspecified)	x	1.4	x	x	x	x	x
CCOc1ccc(CCNC(=O)CN2CCN(Cc3ccccc3F)C2=O)cc1OCC	60.2*	0.5	0.6	-0.4	-0.6	2.9	42.2*
Cc1nnc2c(N(C)S(=O)(=O)c3ccccc3)nc3ccccc3n12	x	-12.4	2.6	x	0.4	x	x
Clc1ccc(-c2csc(NNC3=NCCCCC3)n2)cc1	148.1*	-4.5	0.4	-0.4	0.8	-2.9	132.2*
